Assay results from ChEMBL document CHEMBL1140775, “Low-density lipoprotein (LDL)-antioxidant lignans from Myristica fragrans seeds” (Bioorg Med Chem Lett, 2008).
Activity calls are given as the source filed them. No cut-off for these calls is given here.

How the values were obtained:
Type in all cases: functional
[1] = Antioxidant activity against LDL-oxidation by TBARS assay
Method in brief: (§1)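 Copper-mediated oxidation of human plasma LDL (120 µg/mL); oxidation quantified by TBARS formation. Mean of two independent experiments, each in duplicate.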

[2] = Antioxidant activity assessed as inhibition of LDL-oxidation at 20 uM by TBARS assay; method in brief: as §1
THP-1 [3] = experiment: Antioxidant activity against LDL-oxidation in human THP1 cells assessed as malondialdehyde level per mg of LDL protein at 5 uM
Method in brief: (§2)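 PMA-differentiated THP-1 macrophages incubated 24 h at 37 °C in serum-free RPMI 1640 with LDL (100 µg/mL) and 2 µM Cu2+, with or without compound. TBARS measured directly in harvested medium, expressed as MDA nmol/mg LDL protein; mean ± SD, n = 3.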

[4] = Antioxidant activity assessed as inhibition of copper-mediated LDL-oxidation at 20 uM by relative electrophoretic mobility method
Method in brief: (§3)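 LDL (120 µg/mL in PBS) incubated 12 h at 37 °C with 5 µM CuSO4 with or without compound. About 2.0 µg LDL protein run on 0.7% agarose gel, Coomassie-stained, densitometrically scanned; migration distance measured, protection expressed relative to native and fully oxidized LDL.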

[5] = Antioxidant activity assessed as inhibition of apoB100 fragmentation at 10 uM by SDS-PAGE method
Method in brief: (§4)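 Human LDL in PBS incubated 4 h at 37 °C with 5 µM CuSO4 with or without compound. About 2.0 µg LDL protein run on 7.5% SDS-PAGE, Coomassie-stained, densitometrically scanned; apoB-100 band area given as absorbance units per mm.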

[6] = Antioxidant activity assessed as inhibition of apoB100 fragmentation at 20 uM by SDS-PAGE method; method in brief: as §4
THP-1 [7] = experiment: Antioxidant activity against LDL-oxidation in human THP1 cells assessed as malondialdehyde level per mg of LDL protein at 1 uM; method in brief: as §2
[8] = Antioxidant activity assessed as inhibition of copper-mediated LDL-oxidation at 10 uM by relative electrophoretic mobility method; method in brief: as §3
[9] = Antioxidant activity against LDL-oxidation assessed as conjugated diene formation lag time at 1.0 uM
Method in brief: (§5)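 Human plasma LDL (120 µg protein/mL) oxidized with 5 µM CuSO4, with or without compound; conjugated diene formation read as absorbance at 234 nm every 10 min for 4 h. Lag time taken as elapsed time before onset of rapid conjugated hydroperoxide formation.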

[10] = Antioxidant activity against LDL-oxidation assessed as conjugated diene formation lag time at 3.0 uM; method in brief: as §5

COc1cc(C[C@H](C)[C@H](C)Cc2ccc(O)c(O)c2)ccc1O
IC50 [1]: 3.6 µM | inhibition [2]: 91%

COc1cc(C[C@@H](C)[C@@H](C)Cc2ccc(O)c(OC)c2)ccc1O [MESODIHYDROGUAIARETIC ACID]
Activity (THP-1 [3]): 35.2 nmol | inhibition [4]: 82% | IC50 [1]: 2.6 µM | inhibition [5]: 54% | inhibition [6]: 93% | Activity (THP-1 [7]): 306.3 nmol | inhibition [2]: 93% | inhibition [8]: 72% | Activity [9]: 140 min

COc1cc([C@H]2c3cc4c(cc3C[C@@H](C)[C@@H]2C)OCO4)ccc1O
IC50 [1]: 7.3 µM | inhibition [2]: 40.9%

CC(C)(Sc1cc(C(C)(C)C)c(O)c(C(C)(C)C)c1)Sc1cc(C(C)(C)C)c(O)c(C(C)(C)C)c1 [PROBUCOL]
IC50 [1]: 3.1 µM | inhibition [2]: 92% | Activity [10]: 67 min

C[C@H](Cc1ccc2c(c1)OCO2)[C@H](C)Cc1ccc2c(c1)OCO2
Activity [1]: inactive | inhibition [2]: 0%

COc1cc(C(OC)C(C)C(C)Cc2ccc3c(c2)OCO3)ccc1O (centres undefined)
IC50 [1]: 7.9 µM | inhibition [2]: 28.9%

COc1cc(C[C@H](C)[C@H](C)Cc2ccc3c(c2)OCO3)ccc1O [AUSTROBAILIGNAN 6]
IC50 [1]: 7.5 µM | inhibition [2]: 64.5%

COc1cc([C@@H](O)[C@H](C)[C@H](C)Cc2ccc3c(c2)OCO3)ccc1O
IC50 [1]: 6.3 µM | inhibition [2]: 45.7%
